Activity calls are given as the source filed them.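 Rule for the calls, unless noted: active = inhibition above 20% together with a positive visual image hit; inconclusive = visual image hit but inhibition not above 20%; inactive = no visual image hit.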

Consider 14 compounds from PubChem BioAssay.

The nature of test [1]: inhibitors of TNFa-induced NFkB p65 translocation, primary screen, imaging, HUVEC, MLSMR starter and 10KST1 sets (AID 438).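 For inhibition: signal is the nuclear over cytoplasmic p65 intensity ratio per well.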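 Note: compound added about 3h40 before a 20 min TNFalpha stimulation.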 The conditions noted are these: HUVEC TNFa-induced p65 nuclear translocation; cell count: measured here: nuclei count (cytotoxicity indicator), at 2.08 µM; inhibition: at 2 µM, stronger effect = higher value, 0% TNFa-plus-vehicle, 100% no-TNFa wells.
The nature of test [2]: inhibitors of mutant huntingtin aggregation, primary screen, imaging, exon1htt(103Q)mCFP cells, high-content imaging (AID 483;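 active = visual image review flags a hit and inhibition of aggregation exceeds 20%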;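 note: compound exposure lasted 3 days before fixation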;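 for nuclei count: percent of the per-plate median nuclei count of sample wells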). Conditions: exon1htt(103Q)mCFP cell line, aggregate imaging, at 2 µM; inhibition of aggregation: stronger effect = higher value; nuclei count: measured here: cell count, toxicity.
Test [3] can be described thus: inhibitors of E-selectin induction by TNFa, primary screen, imaging, HUVEC, immunofluorescence, MLSMR starter and 10KST1 sets (AID 487;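 active = visually confirmed hit in the image check and inhibition above 20%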;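 for inhibition: signal is fraction of cell area covered by stained E-selectin grains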;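 for nuclei count: 100% = median nuclei count of all wells on the same plate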). Conditions: HUVEC TNFalpha-induced E-selectin immunofluorescence imaging, at 2 µM; inhibition: stronger effect = higher value; nuclei count: measured here: cell number, toxicity.
The target in test [4] is Voltage-gated potassium channel subunit beta-2 (Rattus norvegicus) (UniProt P62483). In words: KvBeta enzyme negative modulators, primary screen, biochemical, NADPH fluorescence (AID 622;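 active = fluorescence slope higher than the sample average by over 3 SD, cut at about -0.22 in these data, passing the limit was not always enough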;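 note: slope of raw intensity against log time taken from 70 to 1610 s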). Conditions: recombinant KvBeta, 4-cyanobenzaldehyde reduction, at 10 µM, stronger effect = higher value.
Chain of Voltage-gated potassium channel subunit beta-2 (Rattus norvegicus) (P62483 whole entry, looked up): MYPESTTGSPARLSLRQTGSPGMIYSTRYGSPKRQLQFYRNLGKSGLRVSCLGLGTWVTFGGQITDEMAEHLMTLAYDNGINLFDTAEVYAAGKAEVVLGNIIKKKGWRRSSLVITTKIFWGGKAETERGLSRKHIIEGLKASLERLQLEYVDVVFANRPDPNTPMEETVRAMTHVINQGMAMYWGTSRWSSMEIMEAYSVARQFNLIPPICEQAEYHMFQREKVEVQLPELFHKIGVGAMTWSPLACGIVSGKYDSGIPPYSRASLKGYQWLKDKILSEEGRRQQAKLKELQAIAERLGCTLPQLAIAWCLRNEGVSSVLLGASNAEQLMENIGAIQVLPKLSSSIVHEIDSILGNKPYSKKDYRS
Test [5] has the same target. In words: KvBeta positive modulators, primary screen, biochemical, NADPH fluorescence (AID 623;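 active = NADPH fluorescence slope more negative than the mean of all samples by about 3 SD, 99.7% confidence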;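 note: fluorescence intensity change per second fitted from 20 to 320 s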). Conditions: Recombinant KvBeta, NADPH fluorescence decrease slope, 10 min; at 10 µM; stronger effect = lower value.
The target of test [6] is Muscarinic acetylcholine receptor M4 (Homo sapiens) (UniProt P08173). Put plainly: compounds altering M4/GIRK thallium flux, either direction, primary screen, M4 allosteric agonist project, cell-based, HEK293 M4/GIRK, BTC-AM (AID 625;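 active = fluorescence slope after compound addition differing from the mean of all tested samples at 99.7% confidence, mostly higher but some lower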;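 note: thallium influx through GIRK channels coupled to M4 in HEK293 cells with BTC-AM dye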). Conditions: at 10 µM, actives lie on both sides. Put shortly: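 System: HEK293 cells with M4 receptor and GIRK channels | Incubation: Cells overnight at 37 °C, BTC-AM loading 1 h, reads 2 min total | Technique: Kinetic BTC-AM fluorescence sampled at 1 Hz, 10 s pre-addition baseline | Measure: Post-addition slope, 15–24 s, of baseline-normalized fluorescence | Control set: Carbachol positive, DMSO negative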
Chain of Muscarinic acetylcholine receptor M4 (Homo sapiens) (P08173 whole entry, looked up): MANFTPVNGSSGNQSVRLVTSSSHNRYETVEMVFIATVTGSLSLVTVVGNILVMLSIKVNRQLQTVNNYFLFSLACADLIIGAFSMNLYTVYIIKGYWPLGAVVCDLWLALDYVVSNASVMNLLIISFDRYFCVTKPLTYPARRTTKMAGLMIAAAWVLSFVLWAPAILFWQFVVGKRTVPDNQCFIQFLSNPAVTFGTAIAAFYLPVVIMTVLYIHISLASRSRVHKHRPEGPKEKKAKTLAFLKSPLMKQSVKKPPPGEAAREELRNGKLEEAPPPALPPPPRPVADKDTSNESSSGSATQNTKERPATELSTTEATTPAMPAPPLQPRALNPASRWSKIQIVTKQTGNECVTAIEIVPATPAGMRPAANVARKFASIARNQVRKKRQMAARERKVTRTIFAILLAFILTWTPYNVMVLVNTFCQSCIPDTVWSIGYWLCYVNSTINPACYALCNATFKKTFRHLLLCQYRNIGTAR

The nature of test [7]: inhibitors of Sendai virus-induced IRF3 signaling, primary screen, TLR/RLR signaling modifier project, cell-based, Sendai virus stimulus, luciferase, 10K MLSCN set (AID 602276;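 active = inhibition at or above 50% at 10 µM; inactive = inhibition below 50%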;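 note: firefly luciferase from ISG56 promoter only with Renilla not read in this screen; 0% = Sendai virus plus DMSO and 100% = medium plus DMSO without virus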). The conditions noted are these: HEK293 RL24 IRF3 luciferase reporter, at 10 µM, stronger effect = higher value.
Test [8] can be described thus: inhibitors of poly I:C-induced TLR3 signaling, primary screen, cell-based, poly I:C stimulus, luciferase, 10K MLSCN set (AID 602277;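 active = inhibition of the reporter signal at or above 50%; inactive = inhibition below 50%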). The conditions noted are these: HEK293-TLR3 RL24 IRF3 luciferase reporter, at 10 µM, stronger effect = higher value.

As to `COc1ccc(-c2noc(CN3CCC(Cc4ccccc4)CC3)n2)cc1`, in test [1], the cell count turned out to be 322. The inhibition in test [1] is -0.7% (inactive); in test [3], -98.5% (inactive); in test [7] it was -7.04% (inactive); in test [8], -6.07% (inactive). In test [2], the inhibition of aggregation was -24.1% (inactive). For the same compound, the nuclei count in test [2] was 104%; in test [3], 123%. Moreover, the fluorescence slope in test [4] was -0.553 (inactive); in test [6], 0.00696 (inactive). Also, in test [5], the NADPH fluorescence slope was 6.3e-06 (inactive).

For the compound `COC(=O)c1[nH]c2cccc(C)c2c1NC(=O)CN1CCCc2ccccc21`, the cell count in test [1] was 279. Besides, the inhibition in test [1] is 6.2% (inactive); in test [3], -47.3% (inactive); in test [7] it was 2.04% (inactive); in test [8], 20% (inactive). Further, the inhibition of aggregation in test [2] was 22.8% (inactive). In addition, the nuclei count in test [2] is 94%; in test [3] it was 100%. Also, the values for the fluorescence slope in test [4] and in test [6] were -0.45 (inactive) and 0.00793 (inactive), respectively. The NADPH fluorescence slope in test [5] was 6.4e-05 (inactive).

In the case of `COc1cccc(C2C(C#N)=C(N)OC3=C2C(=O)CCC3)c1OC(=O)c1ccco1` (centres undefined), the cell count in test [1] was 384. Moreover, the inhibition was 4.7% (inactive) in test [1], 52.8% (inactive) in test [3], 12.4% (inactive) in test [7] and 10.4% (inactive) in test [8]. Besides, the inhibition of aggregation in test [2] was -12.3% (inactive). The nuclei count in test [2] was found to be 103%; in test [3], 88.3%. The values for the fluorescence slope in test [4] and in test [6] were -0.513 (inactive) and 0.00509 (inactive), respectively. Besides, the NADPH fluorescence slope in test [5] is -3.8e-05 (inactive).

Regarding `c1ccc2c(c1)ccc1nnc(-c3ccc4c(c3)OCO4)n12`, the cell count in test [1] came out at 338. Besides, the inhibition in test [1] was -1.7% (inactive); in test [3], -25.6% (inactive); in test [7], -1.33% (inactive); in test [8] it was 25.4% (inactive). Also, in test [2], the inhibition of aggregation is 18.1% (inactive). Besides, the nuclei count amounted to 87.8% in test [2] and 108% in test [3]. In addition, the figures for the fluorescence slope in test [4] and in test [6] were -0.58 (inactive) and 0.00599 (inactive), respectively. Besides, the NADPH fluorescence slope in test [5] is 1.5e-05 (inactive).

Consider `Cc1ccc(S(=O)(=O)NCCCCC(NC(=O)OC(C)(C)C)C(=O)O)cc1` (centres undefined) (tested in a mixture with another compound), for which the cell count in test [1] was found to be 631. Besides, the inhibition is 1.1% (inactive) in test [1], 34.4% (inactive) in test [3], 15.2% (inactive) in test [7] and 13.1% (inactive) in test [8]. In addition, the inhibition of aggregation in test [2] was 5.6% (inactive). Moreover, the nuclei count came to 99.5% in test [2] and 95.6% in test [3]. The fluorescence slope in test [4] is -0.6 (inactive); in test [6], 0.00344 (inactive). The NADPH fluorescence slope in test [5] was -3.1e-06 (inactive).

On to `COCCn1c(SCC(=O)Nc2nnc(C)s2)nnc1-c1c[nH]c2ccccc12`, for which, in test [1], the cell count amounted to 518. Besides, the inhibition was 7.1% (inactive) in test [1], -37.4% (inactive) in test [3], 5.93% (inactive) in test [7] and 14.2% (inactive) in test [8]. Moreover, the inhibition of aggregation in test [2] was -15.6% (inactive). For the same compound, the nuclei count in test [2] worked out at 114%; in test [3], 113%. Besides, the fluorescence slope in test [4] is -0.505 (inactive); in test [6] it was 0.00466 (inactive). Further, the NADPH fluorescence slope in test [5] was -0.00026 (inactive).

Consider `C=CCN1C(=O)/C(=C2\SC(N3CCOCC3)=NC2=O)c2cc(Br)ccc21`, for which the cell count in test [1] amounted to 418. Moreover, the inhibition is 3.5% (inactive) in test [1], -76% (inactive) in test [3], -11.1% (inactive) in test [7] and -37.3% (inactive) in test [8]. In addition, the inhibition of aggregation in test [2] was 22.3% (inactive). Also, the nuclei count in test [2] was found to be 100%; in test [3], 86.1%. Besides, the results for the fluorescence slope in test [4] and in test [6] were -0.519 (inactive) and 0.00286 (inactive), respectively. Moreover, in test [5], the NADPH fluorescence slope was -8.4e-05 (inactive).

As for `COCCN1CN(S(=O)(=O)c2ccccc2)c2nc3ccccc3nc21`, in test [1], the cell count stood at 307. For the same compound, the inhibition in test [1] is 8.3% (inactive); in test [3] it was -47.3% (inactive); in test [7], 13.6% (inactive); in test [8], 17.4% (inactive). In addition, the inhibition of aggregation in test [2] was -0.3% (inactive). Moreover, the nuclei count turned out to be 94.4% in test [2] and 160% in test [3]. The fluorescence slope in test [4] is -0.54 (inactive); in test [6], 0.00322 (inactive). The NADPH fluorescence slope in test [5] was -0.000125 (inactive).

With `CCNCCNC(=O)c1c(O)c2ccccc2n(CC)c1=O`, the cell count in test [1] was determined as 289. Moreover, the inhibition in test [1] was -1.4% (inactive); in test [3], 29.6% (inactive); in test [7], 10% (inactive); in test [8] it was 13.5% (inactive). Moreover, in test [2], the inhibition of aggregation is -5.8% (inactive). The nuclei count in test [2] came out at 60.8%; in test [3], 99.7%. The fluorescence slope in test [4] was -0.539 (inactive); in test [6], 0.0077 (inactive). The NADPH fluorescence slope in test [5] was -4.3e-05 (inactive).

With `Cc1ccccc1NC(=O)C1Cc2ccccc2C(=O)O1` (centres undefined), the cell count in test [1] turned out to be 193. Also, the inhibition in test [1] is -5.8% (inactive); in test [3], 20.2% (inactive); in test [7] it was -9.01% (inactive); in test [8] it was -31.6% (inactive). The inhibition of aggregation in test [2] was -4.8% (inactive). Also, the nuclei count was 76.3% in test [2] and 79.8% in test [3]. The values for the fluorescence slope in test [4] and in test [6] were -0.529 (inactive) and 0.00563 (inactive), respectively. The NADPH fluorescence slope in test [5] was -3.3e-05 (inactive).

Regarding `O=C(O)CCn1c(SCc2ccccc2)nc2ccccc21`, in test [1], the cell count worked out at 423. Further, the inhibition in test [1] is -4.4% (inactive); in test [3], -33.6% (inactive); in test [7] it was -9.99% (inactive); in test [8], -40.3% (inactive). Further, the inhibition of aggregation in test [2] is 25% (inactive). The nuclei count in test [2] turned out to be 73.9%; in test [3] it was 93.6%. For the same compound, the fluorescence slope in test [4] was -0.505 (inactive); in test [6] it was 0.00554 (inactive). Further, in test [5], the NADPH fluorescence slope is -2.4e-05 (inactive).

As for `COc1ccc(CCNS(=O)(=O)c2ccc(C(=O)NCc3ccco3)cc2)cc1OC`, the cell count in test [1] was 355. The inhibition in test [1] was -13.1% (inactive); in test [3] it was -35.9% (inactive); in test [7], -8.15% (inactive); in test [8], -15.3% (inactive). For the same compound, the inhibition of aggregation in test [2] is 7.4% (inactive). Besides, the values for the nuclei count in test [2] and in test [3] were 94.7% and 66.4%, respectively. Further, the fluorescence slope in test [4] is -0.579 (inactive); in test [6], 0.00625 (inactive). Also, the NADPH fluorescence slope in test [5] is 2.6e-05 (inactive).

As for `COC(=O)c1ccc(-c2ccc(CNCC(O)c3ccccc3)o2)cc1` (centres undefined), in test [1], the cell count was determined as 400. In addition, the inhibition in test [1] was 3.2% (inactive); in test [3] it was -27.1% (inactive); in test [7] it was 13.2% (inactive); in test [8] it was 13.8% (inactive). The inhibition of aggregation in test [2] was -6% (inactive). In addition, the nuclei count worked out at 111% in test [2] and 115% in test [3]. Besides, the figures for the fluorescence slope in test [4] and in test [6] were -0.313 (inactive) and 0.00598 (inactive), respectively. Further, the NADPH fluorescence slope in test [5] is -1.1e-05 (inactive).

`Cc1ccc(S(=O)(=O)N2CCCC2C(=O)OCc2ccco2)cc1` (centres undefined): the cell count in test [1] was 411. Besides, the inhibition in test [1] is -8.4% (inactive); in test [3] it was -0.1% (inactive); in test [7], -9.42% (inactive); in test [8], -8.59% (inactive). The inhibition of aggregation in test [2] is -7.8% (inactive). For the same compound, the figures for the nuclei count in test [2] and in test [3] were 99% and 102%, respectively. In addition, the fluorescence slope in test [4] is -0.499 (inactive); in test [6], 0.005 (inactive). Also, the NADPH fluorescence slope in test [5] is -4e-05 (inactive).
